Assay results from publication PMC4339263 (Health physics, 2015).
Where “and” joins values, the source holds several entries; their conditions need not be identical. Equal values may be shown once. Read-outs that look alike come from different tables or passages of the source.

Assays:
[1] = cited from earlier work; for stability constant (log K) of the americium complex: ref Ansoborlo et al., 2007
[2] = Competitive binding of ^241Am in rat plasma; conditions: 3 nM ^241Am nitrate, 37°C; for logistic equation parameter a (slope) / logistic equation parameter b (inflection point) / logistic equation parameter c (asymptote, fraction of bound ^241Am): estimate ± 95% conf. interval
How it was run: (§1)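 Ligand stocks were in 10 mM sodium phosphate, pH 7.4, and added to plasma at 0.5–750 µM final, with ^241Am nitrate (stock in 1 M HCl). Samples were incubated at 37°C with mild agitation, then protein-bound Am was removed on a 3K ultrafilter (14,000×g, 30 min). Ligand-bound and cationic Am in the filtrate were separated on strong cation-exchange spin columns, and each fraction was gamma-counted (40–80 keV). Bound fraction was fitted against log concentration by logistic Gauss-Newton regression, and EC50 was taken at half of the asymptote.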

[3] = Competitive binding of ^241Am in human plasma; conditions: for EC50 / EC90 / logistic equation parameter a (slope) / logistic equation parameter b (inflection point) / logistic equation parameter c (asymptote, fraction of bound ^241Am): human plasma, 3 nM ^241Am nitrate, 37°C; for logistic equation parameter a (slope) / logistic equation parameter b (inflection point) / logistic equation parameter c (asymptote, fraction of bound ^241Am): estimate ± 95% conf. interval
How it was run: as §1

[4] = Competitive binding of ^241Am in beagle plasma; conditions: 3 nM ^241Am nitrate, 37°C; for logistic equation parameter a (slope) / logistic equation parameter b (inflection point) / logistic equation parameter c (asymptote, fraction of bound ^241Am): estimate ± 95% conf. interval
How it was run: as §1

[5] = Solvent extraction study of the Am; type: binding; conditions: for calculated formation constant (log K) of the ^241Am-ligand complex: calculated from lg β^cond and pKa values; for conditional stability constant (lg β^cond) of the ^241Am complex: pH 1.3, I = 0.1 M NaCl, 25°C, 0.1 M HDEHP in dodecane
How it was run: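 Tracer ^241Am (16.7 MBq L-1) was partitioned between the organic and aqueous phases, with ligand at 0.05–100 µM in the aqueous phase. Samples were vortexed, shaken for 60 min, and centrifuged (10,000×g, 10 min). Both phases were gamma-counted (40–80 keV window), in triplicate. D0 came from a ligand-free aqueous phase. lg β^cond was obtained from a linear fit of […] against ligand concentration, and formation constants were then derived using the pKa values.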

[6] = Ionization; type: physicochemical; conditions: 5 mM ligand in 0.15 M KCl
How it was run: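 The free ligand was titrated with acid and then with base. After each addition it was equilibrated for 30 s, and pH was then read on a glass electrode with an Ag/AgCl reference. Ligand integrity was checked afterwards by HPLC with charged aerosol detection. Constants were calculated from three replicates.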

[7] = Pharmacokinetics of C2E2 in beagle dogs; type: in vivo
How it was run: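 Dogs were 8–10 months old and weighed 10.1–12.0 kg. They were fasted overnight and dosed by gavage (12.05 mg mL-1 solution), with food returned about 2 h later. Jugular blood was drawn pre-dose and at 0.5–24 h into fluoride/oxalate tubes. Plasma was acidified with 20% formic acid and stored at –80 °C. Analysis was by LC/MS/MS with ^13C internal standards; the acid metabolite was measured as its Fe(III) complex in negative-ion mode. Data were fitted to a two-compartment model.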

[8] = type: in vivo, beagle; conditions: beagles, 100 mg kg^−1 oral C2E2
[9] = ref Martell, 1982; cited from earlier work
[10] = reported for DTPA; cited from earlier work
[11] = oral; ref Volf, 1984; cited from earlier work
[12] = 100 mg kg^−1 oral, two-compartment model

| Molecule | stability constant (log K) of the americium complex [1] | EC50 [2] [µM] | EC90 [2] [µM] | logistic equation parameter a (slope) [2] | logistic equation parameter b (inflection point) [2] | logistic equation parameter c (asymptote, fraction of bound ^241Am) [2] | EC50 [3] [µM] | EC90 [3] [µM] | logistic equation parameter a (slope) [3] | logistic equation parameter b (inflection point) [3] | logistic equation parameter c (asymptote, fraction of bound ^241Am) [3] | EC50 [4] [µM] | EC90 [4] [µM] | logistic equation parameter a (slope) [4] | logistic equation parameter b (inflection point) [4] | logistic equation parameter c (asymptote, fraction of bound ^241Am) [4] | calculated formation constant (log K) of the ^241Am-ligand complex [5] | conditional stability constant (lg β^cond) of the ^241Am complex [5] | pKa1 [6] | pKa2 [6] | also measured |
| --- | --- | --- | --- | --- | --- | --- | --- | --- | --- | --- | --- | --- | --- | --- | --- | --- | --- | --- | --- | --- | --- |
| transferrin: plasma protein that binds about 30% of the total ^241Am | 10.4 |  |  |  |  |  |  |  |  |  |  |  |  |  |  |  |  |  |  |  |  |
| CCOC(=O)CN(CCN(CCN(CC(=O)O)CC(=O)O)CC(=O)O)CC(=O)O [C2E1, monoethyl ester of DTPA] |  | 25.5 | 60.1 | 0.06 ± 0.01 | 25.50 ± 3.36 | 45.74 ± 1.51 | 5.26 | 19 | 0.16 ± 0.03 | 5.26 ± 0.74 | 55.22 ± 1.06 | 2.02 | 5.87 | 0.57 ± 0.13 | 2.02 ± 0.38 | 61.69 ± 1.4 | 21.7 ± 0.5 | 2.46 | 9.63 ± 0.03 | 6.35 ± 0.38 | pKa3 [6]: 2.99 ± 0.05; pKa4 [6]: 1.72 ± 1.5; pKa5 [6]: 1.18 ± 0.45; pKa6 [6]: < 1.5; pKa7 [6]: < 1.5 |
| O=[N+]([O-])O [nitrate] |  |  |  |  |  |  |  |  |  |  |  |  |  |  |  |  |  |  |  |  | affinity for americium (log K) ([1]; ref Silva and OECD Nuclear Energy Agency., 1995): 1.3 |
| CCOC(=O)CN(CCN(CCN(CC(=O)O)CC(=O)OCC)CC(=O)O)CC(=O)O [C2E2, DTPA diethyl ester] |  | 46.2 | 101 | 0.04 ± 0.00 | 46.17 ± 3.43 | 54.62 ± 1.58 | 8.87 | 18.4 | 0.23 ± 0.04 | 8.87 ± 0.80 | 60.29 ± 1.25 | 4.91 | 10.8 | 0.37 ± 0.02 | 4.91 ± 0.18 | 64.79 ± 0.50 | 19.6 and 19.6 ± 0.2 | 1.36 | 9.40 ± 0.02 | 4.68 ± 0.02 | fraction of the absorbed dose metabolized to C2E1 or DTPA ([7]; 100 mg kg^−1 oral): ~ 2%; difference between AUC0–24 of males and females ([7]; 100 mg kg^−1 oral, two males and two females): no significant difference; elimination half-life from the first compartment [7, 12]: 0.69 h; elimination half-life from the second compartment [7, 12]: 6.66 h; time to peak plasma concentration after administration ([7]; single 100 mg kg^−1 oral gavage): 1 h; difference between concentration required for chelation in humans and dogs ([3]; human vs dog plasma): less than 2 fold; difference between concentration required for chelation in humans and rats ([3]; human vs rat plasma): greater than 5 fold; stability of the ^241Am complex lower than that of the DTPA-^241Am complex [5]: 6 log units; strength of americium binding relative to the strongest ligand in the plasma ([5]; compared with the americium-transferrin complex): nine orders of magnitude higher; pKa3 [6]: 3.52 ± 0.03; pKa4 [6]: 1.87 ± 0.05; pKa5 [6]: 1.76 ± 0.05; pKa6 [6]: 1.45 ± 0.09; time plasma concentration is above the 50% maximal binding threshold [8]: 4.7 h |
| O=C(O)CC(O)(CC(=O)O)C(=O)O [citrate] | 8.6 |  |  |  |  |  |  |  |  |  |  |  |  |  |  |  |  |  |  |  |  |
| O=C(O)CN(CCN(CC(=O)O)CC(=O)O)CCN(CC(=O)O)CC(=O)O [DTPA, Diethylenetriaminepentaacetic acid, reference compound] |  | 5.36 | 12.4 | 0.31 ± 0.03 | 5.36 ± 0.43 | 35.69 ± 0.85 | 2.82 | 5.05 | 0.98 ± 0.13 | 2.82 ± 0.30 | 55.88 ± 1.40 | 1.08 | 2.25 | 1.87 ± 0.69 | 1.08 ± 0.18 | 54.75 ± 2.16 | 25.4 ± 0.3 | 2.70 |  |  | stability constant (log K) with iron [9]: 28.0; pKa1 [10]: 10.51 ± 0.01; pKa2 [10]: 8.54 ± 0.02; pKa3 [10]: 4.31 ± 0.02; pKa4 [10]: 2.55 ± 0.05; pKa5 [10]: 1.80 ± 0.05; pKa6 [10]: 1.60 ± 0.15; pKa7 [10]: 1.45 ± 0.15; bioavailability [11]: ~ 3% |
